Bioassay records: PubChem BioAssay, several laboratories
MT stabilizer: microtubule stabilizers in HeLa cells. HeLa tubulin immunostaining HCS, 24 h; share of cells brighter than vehicle mean+2SD. % tubulin-high responders, % at 10 µM. 200,000 compounds, 0.83% hits. AID 2205;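 active = plate Z-score above 3 for both tubulin-high and condensed-nucleus cell shares, with cell loss under 80%, at 10 µM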;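 also: anti alpha tubulin signal scored within the nucleus-defined area of each cell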
CHOP inhibitor: inhibitors of CHOP induction in ER stress response. 220,000 compounds, 3.8% hits. AID 2732. inhibition, % at 10 µM. CHO-K1 CHOP-promoter luciferase, tunicamycin-induced, 15-18 h;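 active = compounds that reduced the stress-induced luciferase reporter signal by more than about 70% of percent inhibition, limit read from the data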;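 also: 0% = tunicamycin plus vehicle and 100% = wells without tunicamycin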
Dynein cargo inh: dynein cargo transport inhibition. AID 1381. z-score, hits read low. 3617.4 mouse cells, GR-EGFP nuclear translocation imaging; test concentration mostly 20 µM; stimulated with dexamethasone, 1 µM; stronger effect = lower value. 220,000 compounds, 0.47% hits;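 active = plate z-score of nuclear minus cytoplasmic receptor signal below a set negative limit, without overly bright fluorescence or cell loss, cut at about -3.5 in these data, passing the limit was not always enough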;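 also: z-score of nuclear minus cytoplasmic ring GR-EGFP intensity difference per well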
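Buffer or medium: tet-free medium with charcoal-stripped serum / Also added: dexamethasone agonist, 1.0 µM final, for 30 min / Timing: induction 48 h, compound 1 h, agonist 30 min / Measured by: high-content fluorescence imaging after fixation / Read-out: nuclear-to-cytoplasmic GR-EGFP distribution per well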
Autophagy HCS: alters autophagy in cells; 190,000 compounds, 0.98% hits; calls only at 10 µM (by protocol); MEF GFP-LC3 puncta imaging; test concentration mostly 10 µM; AID 463193;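 active = percentage of spot-positive cells more than 3 SD above its plate mean, without a fluorescence outlier flag or 80% toxicity; inconclusive = no clear call, values can overlap the other calls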;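 also: spot-positive cell cutoff set from DMSO-treated cells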
b-catenin transl: modulators of beta-catenin nuclear translocation. HeLa beta-catenin nuclear translocation, immunofluorescence imaging. nuclear translocation activity, % at 5 µM. 190,000 compounds, 0.3% hits. AID 1665;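 active = nuclear translocation activity above 50% at 5 µM, with a well cell count of 50 or more; inconclusive = wells under 50 cells across six images, flagged as toxic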;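 also: per-cell ratio of nuclear to cytoplasmic median beta-catenin stain intensity; plate controls were DMSO negative control for no effect and GSK-3 inhibitor IX positive control for full effect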
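System: Human HeLa cells, endogenous beta-catenin | Compound dosing: 5 µM primary, 0.02–20 µM confirmation | Timing: 24 h compound exposure at 37°C, 5% CO2 | Measured by: Fluorescence imaging of beta-catenin antibody stain plus DAPI | Read-out basis: % activation of per-cell nuclear versus cytoplasmic median beta-catenin signal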
Lmaj promast: reduces viability of Leishmania major promastigotes | resazurin fluorescence viability | inhibition, % at 10 µM | 200,000 compounds, 9% hits; in the data active = inhibition above about 50%;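 also: promastigotes grown with compound for 44 hours at 28 °C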
L major 1uM: inhibitors of Leishmania major promastigote growth, repeat at 1 uM; shares compounds with Lmaj promast; L. major promastigote growth, resazurin fluorescence, 48 h; inhibition, % at 1 µM; 1,100 compounds, 13% hits;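 active = inhibition above about 50% in both repeat tests, limit read from the data; inconclusive = one repeat under the set limit, the other over it; inactive = both repeats under the set limit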
* hit, by the source's call; i = inactive; ? = inconclusive; . = no result given; + = active, no number. This is a sample that favours compounds with a hit; in the whole collection about 12% have one here.

SMILES	MT stabilizer	CHOP inhibitor	Dynein cargo inh	Autophagy HCS	b-catenin transl	Lmaj promast	L major 1uM
CN(CC(=O)NCc1ccncc1)S(=O)(=O)c1ccc2ccccc2c1	2	-1	-0.82	i	0	0	.
Cc1ccc(S(=O)(=O)NC(C)(C)CSc2nnc(Nc3ccccc3)s2)cc1	2	58	-0.43	i	-3	100*	-6
CCc1nnc(NC(=O)c2ccc(S(=O)(=O)N3CCCCC3C)cc2)s1 (stereo unspecified)	6	21	-0.46	i	0	-3	.
CCOC(=O)c1c(C)oc2c1C(=O)c1ccccc1C2=O	5	42	-0.47	i	-1	98*	14
COc1cc(-c2nc(CN(C)C(C)c3ccncn3)c(C)o2)ccc1F (stereo unspecified)	6	11	-0.58	i	2	10	.
COc1ccccc1N/C(N)=N/c1nc(C(F)(F)F)cc(=O)[nH]1	2	27	0.37	i	-3	0	.
O=c1cc(N2CCCCC2)nc2n1CCCS2	6	24	-0.29	i	3	71*	-3
Cc1cc(C)n(-c2ccc(C(=O)OCC(=O)NCc3ccc(Cl)cc3)cc2)n1	2	17	-0.056	i	2	-7	.
CC(SCC(=O)NC12CC3CC(CC(C3)C1)C2)C(=O)O (stereo unspecified)	2	51	0.46	i	-1	56*	0
COc1ccc(NC(=O)CCN2CCN(S(=O)(=O)c3ccc(OC)cc3)CC2)cc1	3	-23	-0.42	i	0	-2	.
CCOC(=O)C1(C)NC(c2ccc(OC)cc2OC)C2C(=O)N(c3cccc(OC)c3)C(=O)C21 (stereo unspecified)	2	28	-0.57	i	0	-6	.
COc1cccc2c(=O)c(C/C=C(/C)Cl)c(C)[nH]c12	2	5	-1.3	i	-4	100*	99*
COc1ccc(-c2nnc3ccc(SCC(=O)Nc4nc5ccccc5s4)nn23)cc1OC	5	31	-0.18	i	-3	1	.
COCCOc1cc(-n2ccnc2SC)c(Cl)cc1Cl	4	60	-0.49	i	-2	-1	.
Cc1ccc2cc3c(N)c4c(C)ccc(C)c4nc3nc2c1	5	-53	1.7	i	0	100*	.
COC(=O)[C@@H]1CC[C@H](C)[C@@H](c2ccc(C)cc2)N1C(=O)c1ccc(/C=N/O[C@@H](C)CN2CCCCc3nc(C)c(C)cc32)cc1	5	-6	0.57	i	-1	100*	-8
Cn1c(=O)c2c(ncn2Cc2ccc(Cl)cc2)n(C)c1=O	3	31	0.44	i	1	-1	.
Cc1cc(C)c(/C=N/NC(=O)c2nnn(-c3nonc3N)c2COc2ccc(F)cc2)c(C)c1	.	-6	-0.77	.	1	.	.
CN(C)CC(C)(C)CNC(=S)NCc1ccc2c(c1)OCO2	2	23	-0.33	i	0	-2	.
CC(=O)Nc1ccc(-c2csc(NC(=O)C3CCN(S(=O)(=O)c4cccs4)CC3)n2)cc1	3	81*	-0.2	i	.	70*	-1
Nc1nc(C(F)(F)F)cc(=O)n1N	11	1	-1.4	i	3	6	.
Nc1nc(-c2cccs2)c(NC(=O)c2ccccc2)s1	2	11	-0.49	.	-4	86*	-8
CCCCCCCCC[n+]1cccc2c3ccccc3ccc21	2	17	1.4	i	3	101*	101*
CCCCCCNC(=O)c1ccc(Br)o1	2	-1	0.28	i	.	-1	.
CCNC(=O)OCCC12CC3CC(CC(C3)C1)C2	2	20	-0.44	i	0	86*	-11
SMILES	MT stabilizer	CHOP inhibitor	Dynein cargo inh	Autophagy HCS	b-catenin transl	Lmaj promast	L major 1uM
Cc1ccc(-n2cc(-c3ccccc3)c3c(N4CCN(C)CC4)ncnc32)cc1	2	0	-0.6	i	.	27	.
CCOC(=O)c1cnc2ccc(C)cc2c1Sc1ccc(F)cc1	4	48	-2.9	i	-1	70*	-17
COc1ccc(-c2nc(NC(=O)c3cc(C(C)(C)C)nn3C)sc2C)cc1	3	48	-1.3	i	-2	70*	9
Cc1c2ccccc2nc2c(F)c(NC(C)C)c(F)c(F)c12	12	11	-3.2	+	10	50*	10
C1CCC(C(CC2CCCCN2)C2CCCCC2)CC1 (stereo unspecified)	35*	99*	-2.5	+	7	100*	1
CCS(=O)(=O)NCC(c1cccnc1)N1CCN(c2ccccc2OC)CC1 (stereo unspecified)	2	32	-0.6	i	-1	23	.
CCCN1C(=O)c2cc(C(=O)Nc3ccccc3C)ccc2C1Nc1ccccc1C (stereo unspecified)	.	5	0.86	.	0	.	.
O=C1CCC(=O)N1N1C(=O)C2C3c4ccccc4C(c4ccccc43)C2C1=O (stereo unspecified)	4	11	-0.2	i	0	2	.
Cc1ccc(S(=O)(=O)N[C@H](C(=O)OCn2nnc3ccccc3c2=O)C(C)C)cc1	2	31	0.85	i	.	67*	-8
CC(=O)C1=NN(c2ccccc2)C(c2cccs2)N1c1ccc(N(C)C)cc1 (stereo unspecified)	3	41	0.68	i	-2	96*	-8
O=C(NCCc1c[nH]c2ccccc12)C(=O)NCC(c1cccnc1)N1CCN(c2ccccc2)CC1 (stereo unspecified)	4	35	0.69	i	5	100*	.
CC(C)[C@H]1C=C(C(=O)O)O[C@@H](OCCCCO)C1	.	19	-0.41	.	1	.	.
CC1=CC(C)C2(CO)COC(c3cccnc3)C1C2C (stereo unspecified)	2	5	0.67	i	-2	80*	-4
CCOc1ccccc1CNC(=O)C1CCN(C(=O)c2sccc2-n2cccc2)CC1	4	30	-0.5	i	-2	7	.
COCCCNCCCCOc1ccc(Br)cc1Cl	2	5	1.8	i	0	98*	76*
OC(COCC1COc2ccccc2O1)CN1CCN(c2ccccc2F)CC1 (stereo unspecified)	1	-11	-0.38	i	6	65*	-10
O=C(Nc1cccc(-c2nnn(CC(=O)N3CCc4ccccc4C3)n2)c1)C1CCC1	2	16	0.46	i	2	99*	-2
Cn1c(CN2CCCC2)nc2cc(NS(=O)(=O)c3ccc(Cl)cc3)ccc21	3	5	-0.92	i	-4	99*	-11
Oc1ccccc1-c1nc(/C=C/c2ccccc2)nn1-c1ccccc1	4	32	0.19	i	-2	98*	6
COc1cccc(/C=N/n2c(SC)nnc2-c2ccccc2)c1OC	6	26	-0.39	i	-4	84*	22
CC(CNS(=O)(=O)c1ccccc1)(c1ccccc1)N1CCCCC1 (stereo unspecified)	.	0	0.067	.	0	.	.
C=CCSC1=NN2CCS(=O)(=O)N=C2S1	4	13	-0.29	i	3	100*	-8
CC1=NN(c2ccc(C)cc2)C(=O)/C1=C\c1ccc(Br)s1	3	15	-0.41	i	-2	99*	20
Cc1ccc(N(CC(=O)NCc2ccccc2Cl)S(=O)(=O)c2cccs2)cc1	4	32	0.15	i	-2	2	.
O=S(=O)(c1ccc(NC(=S)NCCc2ccccc2)cc1)N1CCOCC1	5	62	0.57	i	-3	69*	.
